For assay [1], the target named is T1, Proto-oncogene tyrosine-protein kinase Src (Homo sapiens, UniProt P12931). The assay is described as follows: Binding affinity for Src protein tyrosine kinase SH2 domain using scintillation proximity binding assay (SPA). On the technique in general: SPA uses beads or plates that emit light when radiolabelled molecules are held near them.
Assay [2] has as its target T1, Proto-oncogene tyrosine-protein kinase Src. The assay is described as follows: (§1) Binding affinity for Src protein tyrosine kinase SH2 domain using surface plasmon resonance (SPR) assay. (SPR reads the build-up and loss of mass on a sensor chip optically.)
The target is the same in assay [3]. The assay is described as follows: Binding affinity for Src SH2 domain in scintillation proximity binding assay (SPA).
The target is the same in assay [4]. The assay is described as follows: Binding affinity towards Src protein tyrosine kinase SH2 domain using surface plasmon resonance (SPR) assay.
Assay [5] has the same target. The description is as §1. The gist of the method: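 Surface plasmon resonance with human Src SH2 domain (aa 145–251), E. coli-expressed and purified by cation exchange and gel filtration. Ligands compete for binding; IC50 reported.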
This is another data set of the same source.

The target is the same in assay [6]. The experiment in a line: Binding affinity for Src SH2 domain in scintillation proximity binding assay (SPA) - inactive.
For assay [7] the target is unchanged. The experiment in a line: Binding affinity towards Src protein tyrosine kinase SH2 domain protein using scintillation proximity binding assay (SPA).
The target is the same in assay [8]. The assay is described as follows: Binding affinity towards Src protein tyrosine kinase SH2 domain using scintillation proximity binding assay (SPA).

For orientation: IC50 means the midpoint of a concentration-inhibition curve. High values mean a need for much substance, low ones inhibition by little substance.

T1 sequence (P12931 2-536 limits assumed): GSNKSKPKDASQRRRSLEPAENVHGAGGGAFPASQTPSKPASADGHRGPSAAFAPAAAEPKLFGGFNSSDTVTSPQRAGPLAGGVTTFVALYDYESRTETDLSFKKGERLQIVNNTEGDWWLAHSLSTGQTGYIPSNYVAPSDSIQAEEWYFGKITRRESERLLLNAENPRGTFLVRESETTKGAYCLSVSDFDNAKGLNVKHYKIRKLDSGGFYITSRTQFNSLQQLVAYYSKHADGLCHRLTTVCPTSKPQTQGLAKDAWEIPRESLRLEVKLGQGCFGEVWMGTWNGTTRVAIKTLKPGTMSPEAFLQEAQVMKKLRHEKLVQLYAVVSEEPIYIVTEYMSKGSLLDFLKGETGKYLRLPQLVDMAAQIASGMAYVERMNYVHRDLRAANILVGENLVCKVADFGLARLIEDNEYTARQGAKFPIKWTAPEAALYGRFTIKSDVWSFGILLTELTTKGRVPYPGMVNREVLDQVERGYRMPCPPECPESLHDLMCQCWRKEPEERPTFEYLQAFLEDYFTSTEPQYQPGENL

For the molecule `COc1cccc(C=O)c1OP(=O)(O)O`, the half-maximal inhibitory concentration (IC50) in assay [1] is 95 µM.

Turning to `O=Cc1ccccc1OP(=O)(O)O`, the 50% inhibitory concentration (IC50) in assay [2] was determined as 300 µM; in assay [3], 80 µM. On to `O=Cc1cccc(OP(=O)(O)O)c1`, for which the concentration for half-maximal inhibition (IC50) in assay [2] was 2100 µM; in assay [3], 600 µM. In assay [4], `COC(=O)c1cc(C[C@H](NC(C)=O)C(=O)N[C@H]2CCCCN(Cc3ccc(-c4ccccc4)cc3)C2=O)ccc1C(C(=O)O)C(=O)O` yielded an IC50 of 0.556 µM. `COC(=O)c1cc(C[C@@H](NC(C)=O)C(=O)N[C@H]2CCCCN(Cc3ccc(-c4ccccc4)cc3)C2=O)ccc1C(C(=O)O)C(=O)O` displayed a 50% inhibitory concentration (IC50) in assay [4] of 0.007 µM. Consider `Cc1cc(C=O)cc(C)c1OP(=O)(O)O`, for which the IC50 in assay [5] stood at 5000 µM. For the molecule `O=C(O)CC(CC(=O)O)c1ccccc1`, the IC50 result in assay [6] is given as “Not Active”. Consider `CC[C@H](C)[C@H](NC(=O)[C@H](CCC(=O)O)NC(=O)[C@H](CCC(=O)O)NC(=O)[C@H](Cc1ccc(OP(=O)(O)O)cc1)NC(C)=O)C(N)=O`, for which the IC50 in assay [2] came to 0.001 µM; in assay [3], 0.15 µM. As for `Cc1cc(C=O)c(OP(=O)(O)O)c(C=O)c1`, the IC50 in assay [3] is 39 µM. On to `O=C(O)C(c1ccc(O)cc1)S(=O)(=O)O` (stereo not drawn), for which the concentration for half-maximal inhibition (IC50) in assay [7] is 190 µM. On to `O=C(O)CC(C(=O)O)c1ccccc1` (stereo not drawn), for which the IC50 result in assay [6] is listed as “Not Active”. In the case of `CC(CC(=O)O)(CC(=O)O)c1ccccc1`, in assay [6], the 50% inhibitory concentration (IC50) entry is given as “Not Active”. Turning to `Cc1ccc(C(C(=O)O)C(=O)O)c(COC=O)c1`, the IC50 in assay [8] is 100 µM. For the molecule `O=S(=O)(O)C(O)c1ccccc1` (stereo not drawn), in assay [6], the half-inhibitory concentration (IC50) entry was “Not Active”. Take `Cc1ccc(CC(=O)O)c(C=O)c1`: the half-maximal inhibitory concentration (IC50) in assay [3] is 385 µM. On to `O=C(O)C(c1ccccc1)S(=O)(=O)O` (stereo not drawn), for which, in assay [8], the 50% inhibitory concentration (IC50) amounted to 192 µM. `O=C(O)CC(CC(=O)O)(c1ccccc1)c1ccccc1`: the 50% inhibitory concentration (IC50) entry in assay [6] was “Not Active”. For `O=P(O)(O)Oc1ccccc1` [PHENYL DIHYDROGEN PHOSPHATE], the results for the half-inhibitory concentration (IC50) in assay [2] and in assay [1] were 5000 µM and 300 µM, respectively. As to `CCC(C(N)=O)(C(=O)O)c1ccccc1` (stereo not drawn) [PHENYLETHYLMALONAMIDE -], the IC50 entry in assay [6] was “Not Active”.

The record behind these values is ChEMBL document CHEMBL1135454, “SAR and X-ray. A new approach combining fragment-based screening and rational drug design: application to the discovery of nanomolar inhibitors of Src SH2” (J Med Chem, 2002).
